# Source: PubChem (several laboratories)
# Shown are actives, neighbours in structure and some others; about 1.9% of the full set was active somewhere.
# FXN GAA850 act = FXN promoter activators, primary screen, cell-based, luciferase luminescence, HEK293 lucGAA850 | activation, % at 6 µM | 0.56% of 360,000 active | HEK293 lucGAA850 FXN promoter luciferase reporter, 24 h; percent of 10 µM SAHA response;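 active means activation above the average of all compounds screened plus 3 SD, cutoff fixed separately per campaign, cut at about 7.5% in these data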
# HIF act = HIF pathway transcriptional activators, primary screen, cell-based, U2OS HRE-luciferase, luminescence. U2OS HRE-luciferase reporter; normalized: DMSO 0%, desferrioxamine 100%. activation, % at 7.5 µM (by protocol). 0.32% of 300,000 active. AID 1910, 2009;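 active means mean activation of at least 10% of the iron chelator positive control signal, with at least half of replicates also reaching 10%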
# Neddylation inh = inhibitors of cullin neddylation, primary screen, biochemical, TR-FRET, uHTS, NAE and Ubc12 | NEDD8-conjugating enzyme Ubc12 (Homo sapiens) + NEDD8-activating enzyme E1 regulatory … | AID 651699, 2012 | 0.58% of 360,000 active | inhibition, % at 25 µM; in the data active means inhibition above about 36%
# procasp3 activ = activators of human procaspase-3 D3A mutant, primary screen, biochemical, absorbance, PC-3 D3A mutant, single concentration. Caspase-3 (Homo sapiens), P42574. recombinant procaspase-3 D3A, Ac-DEVD-pNA absorbance 405 nm. activation, % at 8.5 µM. 0.11% of 330,000 active. AID 463141, 2010;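 active means activation above the mean of all tested compounds plus 3 SD, cut at about 21% in these data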
# Target sequence (P42574 whole entry D9A/D28A/D175A): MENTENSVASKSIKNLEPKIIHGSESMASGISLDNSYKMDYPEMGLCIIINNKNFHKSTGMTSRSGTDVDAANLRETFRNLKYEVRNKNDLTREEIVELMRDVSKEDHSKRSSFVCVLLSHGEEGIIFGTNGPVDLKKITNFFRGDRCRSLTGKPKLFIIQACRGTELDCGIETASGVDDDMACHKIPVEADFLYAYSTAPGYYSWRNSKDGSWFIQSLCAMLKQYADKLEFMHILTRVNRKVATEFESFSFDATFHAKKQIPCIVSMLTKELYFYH
#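 Technique: 405 nm absorbance of p-nitroaniline, reads at 0 and 120 min; Test system: Procaspase-3 D3A mutant; Incubation: 1 h enzyme-compound preincubation, then 2 h substrate reaction, 25 °C; Repeats: singlicate, each compound tested once; Benchmarks: low control DMSO wells, high control DMSO plus 5 µM PC-3 D3A.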
# proCasp7 act = procaspase-7 activators, primary screen, counter-screen for procaspase-3 activator project, biochemical, absorbance, HTS, human. Caspase-7 (Homo sapiens), P55210. recombinant procaspase-7, Ac-DEVD-pNA absorbance 405 nm; D23A/D198A/D206A triple mutant, cannot self-cleave; scale: DMSO 0, 5 µM enzyme 100. activation, % at 8.5 µM. 0.093% of 330,000 active;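 active means percent activation above the screen-wide mean plus 3 SD, cut at about 25% in these data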
# Target sequence (P55210 whole entry D23A/D198A/D206A): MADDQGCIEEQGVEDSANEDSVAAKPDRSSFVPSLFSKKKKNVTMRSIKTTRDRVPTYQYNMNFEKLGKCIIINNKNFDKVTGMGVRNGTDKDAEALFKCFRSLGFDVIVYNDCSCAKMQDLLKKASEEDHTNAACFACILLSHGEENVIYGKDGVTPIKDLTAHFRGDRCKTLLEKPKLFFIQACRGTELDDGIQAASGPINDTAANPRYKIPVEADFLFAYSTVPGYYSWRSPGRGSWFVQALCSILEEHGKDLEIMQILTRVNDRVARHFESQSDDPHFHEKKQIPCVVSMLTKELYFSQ
#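 Assay system: Uncleavable procaspase-7 mutant enzyme | Input: 2 µM procaspase-7 mutant as dispensed | Timing: 1 h compound preincubation, 2 h substrate cleavage, 25 °C | Repeats: One well per compound | Control set: DMSO wells as 0%, DMSO with 5 µM added PC-7 as 100% | Technique: Epi-absorbance of released pNA at 405 nm, two timepoints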
# Calb FLC = C. albicans growth inhibition with fluconazole, primary screen, CaCi-2 strain, Alamar Blue fluorescence | 0.57% of 300,000 active | growth inhibition, % (concentration not given with the values) | C. albicans CaCi-2 + fluconazole, 48 h;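 active means growth inhibition above about 58% in most replicates, limit read from the data, passing the limit was not always enough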;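 further: all wells also contain fluconazole at 8 µg/ml as a sub-toxic cotreatment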
# Neddyl conf = blockade of NEDD8 conjugation to cullin – biochemical, TR-FRET, single concentration, confirmation. shares compounds with Neddylation inh. TR-FRET cullin neddylation biochemical assay. 13% of 1,800 active. AID 652217, 2013. calls only at 25 µM; in the data active means inhibition above about 40%;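 further: neddylation substrate is the cullin 1 ring ligase complex with SKP2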
# A number is an active result; . = inactive; ? = inconclusive; / = no result given; + = active, no number.
SMILES,FXN GAA850 act,HIF act,Neddylation inh,procasp3 activ,proCasp7 act,Calb FLC,Neddyl conf
CC(C)OC(=O)/C(=C\c1cccnc1)NC(=O)c1ccccc1,.,.,.,.,.,.,/
Cc1cc(N2CCOCC2)nc2ccc(NC(=S)NC(C)C)cc12,.,.,50,.,.,.,.
N#C/C(=C/c1cn(-c2ccccc2)nc1-c1cccc(S(=O)(=O)N2CCOCC2)c1)C(=O)NCc1ccco1,.,.,41,.,.,.,.
COC(=O)c1sc(-c2ccccc2)cc1NC(=O)c1ccc(F)cc1,.,.,/,.,.,.,/
COc1ccc(S(=O)(=O)Nc2cc3c4c(c2)CC(=O)N4CCC3)cc1OC,.,/,.,/,/,/,/
COc1ccc2cc(/C(C)=N/NC(=O)C3CC3)ccc2c1,.,.,43,.,.,.,.
CSc1ccc(CN2CCC(C)(Oc3cccc(F)c3)C2)cc1 (stereo not drawn),.,/,.,/,/,/,/
CCN(C(=O)COC(=O)c1oc2ccc(OC)cc2c1C)C1CCCCC1,.,.,51.8,.,.,.,/
Cc1cn(-c2cccnc2)c(C)c1CNC[C@H]1O[C@@H](n2cnc3c(N)ncnc32)[C@H](O)[C@@H]1O,.,/,75,.,.,/,.
Cc1ccc(N2C(N)=C(C#N)C(c3cccnc3)C3=C2CCCC3=O)cc1 (stereo not drawn),.,.,.,.,.,.,/
CN1CCN(C(c2ccc(C(F)(F)F)cc2)c2ccc3cccnc3c2O)CC1 (stereo not drawn),/,.,/,.,.,97.4,/
Cc1ccc(/C=N/NC(=O)c2ccc(Br)o2)s1,.,9.9,.,.,.,.,/
O=C(Nc1ccc2c(c1)C(=O)NC2=O)c1ccc(S(=O)(=O)N2CCCC2)cc1,.,.,37,.,.,.,.
O=C(Nc1ccccc1)N1N=C(c2cccs2)CC1c1cccs1 (stereo not drawn),.,.,40,.,.,.,.
Oc1[nH]c2ccc(Br)cc2c1N=NC(=S)N1CCOCC1,.,161,.,.,.,96,/
CCOC(=O)c1snc2c(=O)[nH]cnc12,.,.,49,.,.,.,.
O=C(Cn1cnc2sc3c(c2c1=O)CCCC3)NCC(=O)Nc1ccc(F)cc1F,.,.,.,.,.,.,/
CC1CCCCC1NC(=O)c1cc2c(=O)n3ccccc3nc2n1C (stereo not drawn),.,.,/,.,.,?,/
COc1ccc2oc(C(=O)N3CCN(S(=O)(=O)c4ccc(F)cc4)CC3)c(C)c2c1,.,/,.,.,.,/,/
O=C(CS(=O)(=O)Cc1ccccc1)NCCc1ccc(F)cc1,.,.,.,.,.,.,/
CC(C)OC(=O)/C(=C/c1ccc2c(c1)c1ccccc1n2C)NC(=O)c1ccccc1,.,.,46.3,.,.,.,.
CCCCCCCCN1C(=O)[C@H](CC(=O)NCc2cccc(C(F)(F)F)c2)C[C@@]2(C(=O)OCC)CCC=C12,/,/,.,/,/,/,/
C/C(=N\NC(=O)c1cc(Br)ccc1O)c1cccc(NC(=O)c2ccccc2F)c1,.,.,53.7,.,.,.,.
CCN(CC)c1ccc(/C=N/NC(=O)c2ccoc2C)c(O)c1,.,64.4,.,.,.,.,/
O=C(CCN1CCN(c2ccccc2)CC1)N/N=C/c1ccccc1O,.,17,42,.,.,.,/
SMILES,FXN GAA850 act,HIF act,Neddylation inh,procasp3 activ,proCasp7 act,Calb FLC,Neddyl conf
O=C(NC1CCCCC1)c1cnn2c(C(F)(F)F)cc(-c3ccco3)nc12,.,.,42.5,.,.,.,+
Cc1ccc(-c2nnc3c4ccccc4c(C)nn23)cc1S(=O)(=O)N1CCN(C)CC1,.,/,.,.,.,/,/
O=C(NCCOc1ccc(F)cc1)C1CCC(=O)N(CC2CCCCC2)C1 (stereo not drawn),.,.,.,.,.,.,/
CC(C=CC(O)=C1C(=O)CNC1=O)=C[C@@H](C)C1OC2(C)OC(C(=O)C3O[C@@]32C)C1C (stereo partly drawn),/,/,.,/,/,/,/
Cn1ncc2c1ncn1nc(COc3ccc4ccccc4c3)nc21,.,.,.,.,.,.,/
COc1cc2c(cc1OC)C(COc1ccc(C(C)C)cc1)NCC2 (stereo not drawn),.,.,41.6,.,.,.,.
Cc1cnc(C)c(Nc2nc(C(N)Cc3ccc(C(F)(F)F)cc3)cs2)n1 (stereo not drawn),.,/,.,/,/,/,/
COc1cc(/C=N/NC(=S)Nc2cccc(S(=O)(=O)N(C)C)c2)cc(OC)c1O,.,.,.,.,.,?,/
O=C(N/N=C/c1ccccc1Br)c1ccc(CSc2cccc3cccnc23)cc1,.,.,.,.,.,.,/
CCCC[n+]1c(-c2ccc(Cl)cc2Cl)csc1Nc1ccccc1,.,.,.,.,.,.,/
O=c1cc(O)c2c(=O)n(Cc3ccccc3)c3ccccc3c2o1,.,.,.,.,.,?,/
CC(=O)Nc1cccc(-c2ccnc3c2CC(C)(C(=O)Nc2cccc(Oc4ccccc4)c2)O3)c1 (stereo not drawn),.,/,.,/,/,/,/
CCN(CC)c1ccc(NC(=O)CSc2nc3nc(C)cc(C)c3c(=O)[nH]2)cc1,.,385.9,.,.,.,.,/
Cc1cc(=O)oc2c(C)c(OCC(=O)N3CC[C@@]4(O)CCCC[C@H]4C3)ccc12,.,.,44,.,.,.,.
O=c1cc(CCl)[nH]c2nc3ccccc3n12,.,.,42,.,.,.,.
CCCNC(=O)c1cc2nc(-c3ccccc3)cc(C(F)(F)F)n2n1,.,96.2,44.8,.,.,.,/
CN1C[C@@H]2[C@@H]3C(=O)N(Cc4ccccc4)C(=O)[C@@H]3[C@](Cc3ccccc3)(C1=O)N2C(=O)c1ccc(F)cc1,.,/,.,/,/,/,/
COc1ccc(NC(=O)CNC(=O)Cc2cccc3ccccc23)c(OC)c1,.,93,.,.,.,.,/
Cc1nc2scc(C)n2c(=O)c1S(=O)(=O)NCC1CCN(Cc2ccc(Cl)cc2)CC1,.,.,44.8,.,.,.,.
COc1ccc(CNC(=O)C2CCN(S(=O)(=O)c3ccc(N4CCCC4=O)cc3)CC2)cc1,.,/,.,/,/,/,/
O=C(N/N=C/c1cc([N+](=O)[O-])ccc1O)c1cccc2ccccc12,.,11,.,.,.,.,/
O=C1/C(=C/c2ccc(F)cc2)Oc2cc(OC(=O)N3CCOCC3)ccc21,.,.,.,.,.,.,/
O=C(NC1CCCC1)c1cc2nc(-c3ccco3)cc(C(F)(F)F)n2n1,.,.,55.4,.,.,.,.
